The text below walks through data of ChEMBL document CHEMBL4145571, “Ajmaline, Oxindole, and Cytotoxic Macroline-Akuammiline Bisindole Alkaloids from Alstonia penangiana” (J Nat Prod, 2018).

Experiment [1] deals with KB/VJ300. As to the kind of experiment: Growth inhibition of human KB/VJ300 cells after 72 hrs in presence of 0.1 uM of vincristine by MTT assay. The conditions noted are these: KB/VJ300, 72 h. The class given is functional. In a few lines: (§1)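 Values are mean ± SD from three independent experiments. For the KB/VJ300 line with vincristine, 0.1 μM vincristine was added alongside the test compound. The remaining method details come from earlier published procedures.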

A short description of experiment [2]: Growth inhibition of human KB/S cells after 72 hrs by MTT assay. The class given is functional. The method, boiled down:
as §1
A general note: Tetrazolium dyes change colour on reduction, which living cells bring about.

For experiment [3], the system named is KB/VJ300. As to the kind of experiment: Growth inhibition of human KB/VJ300 cells after 72 hrs by MTT assay. It is filed as functional. The conditions noted are these: KB/VJ300, 72 h. The method, boiled down: as §1
The subject of the next experiment is MDA-MB-231. As to the kind of experiment: Growth inhibition of human MDA-MB-231 cells after 72 hrs by MTT assay. It is filed as functional, cell-based. The conditions noted are these: MDA-MB-231, 72 h. In a few lines:
as §1

The subject of another experiment is LNCaP. As to the kind of experiment: Growth inhibition of human LNCAP cells after 72 hrs by MTT assay. It is filed as functional, cell-based. The method, boiled down:
as §1

The test system of the next experiment is A549. The experiment is described as follows: Growth inhibition of human A549 cells after 72 hrs by MTT assay. The class given is functional, cell-based. The conditions noted are these: A549, 72 h. In a few lines: as §1
Another experiment relates to HCT-116. The experiment is described as follows: Growth inhibition of human HCT116 cells after 72 hrs by MTT assay. The class given is functional, cell-based. The conditions noted are these: HCT-116, 72 h. The method, boiled down:
as §1

For a further experiment, the system named is MCF7. The experiment is described as follows: Growth inhibition of human MCF7 cells after 72 hrs by MTT assay. The conditions noted are these: MCF7, 72 h. The class given is functional, cell-based. The method, boiled down: as §1
The subject of a further experiment is HT-29. The experiment is described as follows: Growth inhibition of human HT-29 cells after 72 hrs by MTT assay. It is filed as functional, cell-based. The conditions noted are these: HT-29, 72 h. In a few lines:
as §1

Another experiment concerns PC-3. The experiment is described as follows: Growth inhibition of human PC3 cells after 72 hrs by MTT assay. The class given is functional, cell-based. The following applies: PC-3, 72 h. The method, boiled down: as §1

Turning to `COc1ccc(CCN(C)CCCC(C#N)(c2ccc(OC)c(OC)c2)C(C)C)cc1OC` (stereo not drawn) [VERAPAMIL], the half-maximal inhibitory concentration (IC50) – broadly, the concentration that inhibits the measured activity by half – in the experiment on KB/VJ300 [1] stood at 0.1 µM.
Regarding `CC[C@]1(O)C[C@H]2CN(CCc3c([nH]c4ccccc34)[C@@](C(=O)OC)(c3cc4c(cc3OC)N(C=O)[C@H]3[C@@](O)(C(=O)OC)[C@H](OC(C)=O)[C@]5(CC)C=CCN6CC[C@]43[C@@H]65)C2)C1` [VINCRISTINE], the half-inhibitory concentration (IC50) stood at 0.0003 µM in experiment [2] and 3.9 µM in the experiment with KB/VJ300 [3].
Regarding `C/C=C1/CN2CC[C@@]34c5cc([C@@H](C)[C@H]6[C@@H]7C[C@H]8c9c(c%10ccccc%10n9C)C[C@@H]([C@@H]7CO[C@@H]6O)N8C)c(OC)cc5N(C)[C@H]3[C@@H]2C[C@H]1C4C(=O)OC` (stereo partly drawn), the IC50 with MDA-MB-231 was 5.2 µM; in experiment [2], 2 µM; in the experiment on KB/VJ300 [3] it was above 10 µM; with LNCaP it was 6.9 µM; in the experiment on A549, 8.3 µM; in the experiment on HCT-116, 6.6 µM. Moreover, the IC50 was 3.8 µM in the experiment on MCF7, 0.7 µM in the experiment on HT-29, above 10 µM in the experiment on KB/VJ300 [1] and above 10 µM with PC-3.
